Results from different studies.
Compare with care: the assays were run in different laboratories.
SLC6A3: Sodium-dependent dopamine transporter (SLC6A3, Homo sapiens, UniProt Q01959)
PRMT1: Protein arginine N-methyltransferase 1 (PRMT1, Homo sapiens, UniProt Q99873)
PTPN22: Tyrosine-protein phosphatase non-receptor type 22 (PTPN22, Homo sapiens, UniProt Q9Y2R2)
CHEK1: Serine/threonine-protein kinase Chk1 (CHEK1, Homo sapiens, UniProt O14757)
TLR8: Toll-like receptor 8 (TLR8, Homo sapiens, UniProt Q9NR97)
FGFR2: Fibroblast growth factor receptor 2 (FGFR2, Homo sapiens, UniProt P21802)
ACLY: ATP-citrate synthase (ACLY, Homo sapiens, UniProt P53396)

`c1ccc(CCC2CCN(CCCCn3nnnc3C(c3ccccc3)c3ccccc3)CC2)cc1` has an IC50 of 383 nM (SLC6A3; transporter uptake, inhibitor).
For `CC(C)n1nnc(-c2cc(O)cc(Nc3ncnn4ccc(CN5CCC(N)CC5)c34)c2)n1`, the IC50 was 0.2 nM (AP2-associated protein kinase 1 (AAK1, Homo sapiens, UniProt Q2M2I8); enzyme activity, inhibitor).
The IC50 of `C#CCNC(=N)NCCCSC[C@H]1O[C@@H](n2cnc3c(NCCCc4ccccc4)ncnc32)[C@H](O)[C@@H]1O` is reported as 2090 nM (PRMT1; enzyme activity, inhibitor, fluorescence).
The IC50 of `COc1cc(O)c(C(CC(=O)Nc2ccc(C)cc2)c2ccc3c(c2)OCO3)c(OC)c1` (stereo not shown) is reported as greater than 50000 nM (Nuclear receptor ROR-gamma (Mus musculus, UniProt P51450); reporter gene).
`CCN(CC)C(=S)SSC(=S)N(CC)CC` has an IC50 of 47000 nM (PTPN22; enzyme activity, inhibitor, fluorescence; pH 6.5).
With `COC(=O)C1CCCN1C(=O)c1ccc2c(c1)NC(=O)c1ccc(-c3ccc(O)c(OC)c3)cc1N2` (stereo not shown) the IC50 was 128 nM (CHEK1; enzyme activity, inhibitor).
With `Fc1ccc(C(c2ccc(F)cc2)c2nnnn2CCCCN2CCC(c3ccccc3)CC2)cc1` the IC50 was 55.7 nM (SLC6A3; transporter uptake, inhibitor).
`O=C(N[C@@H]1CC[C@@H](c2cccc(F)c2F)CN(CC(F)(F)F)C1=O)N1CCC(n2c(=O)[nH]c3ncccc32)CC1` has an IC50 of 42400 nM (ATP-binding cassette sub-family C member 4 (ABCC4, Homo sapiens, UniProt O15439); transporter uptake, inhibitor; HEK293; cell membranes).
`Cc1ccc(C(=O)Nc2ccc(Oc3cc4cnn(C)c4cc3-c3cn[nH]c3)c(F)c2)c(=O)n1-c1ccc(F)cc1` has an IC50 of 41 nM (Discoidin domain-containing receptor 2 (DDR2, Homo sapiens, UniProt Q16832); enzyme activity, inhibitor, radiometric).
With `CCCC[C@H](NC(=O)[C@H](C)c1c(C)[nH]c2ccc(O)cc12)c1ncc(-c2cc3ccccc3nc2OC)[nH]1` the IC50 was greater than 45000 nM (Histone deacetylase 5 (HDAC5, Homo sapiens, UniProt Q9UQL6); enzyme activity, inhibitor).
The IC50 of `CO[C@H]1O[C@H](COS(=O)(=O)O)[C@@H](O[C@@H]2O[C@@H](C(=O)O)[C@@H](O[C@H]3O[C@H](COS(=O)(=O)O)[C@@H](O[C@@H]4O[C@H](C(=O)O)[C@@H](O[C@H]5O[C@H](COS(=O)(=O)O)[C@@H](O)[C@H](O)[C@H]5NS(=O)(=O)O)[C@H](O)[C@H]4O)[C@H](OS(=O)(=O)O)[C@H]3NS(=O)(=O)O)[C@H](O)[C@H]2OS(=O)(=O)O)[C@H](O)[C@H]1NS(=O)(=O)O` is reported as greater than 360000 nM (Coagulation factor XI (F11, Homo sapiens, UniProt P03951); enzyme activity, inhibitor, absorbance; pH 7.4).
`COc1cccc(CN(C(=O)CC(C)(C)C)[C@H]2C[C@@H](C(=O)N3CCNCC3)N(Cc3ccc4c(c3)OCO4)C2)c1` gave an IC50 of 1500 nM (Protein smoothened (SMO, Homo sapiens, UniProt Q99835); reporter gene, inhibitor, luciferase).
`Cc1cccc(-c2ccnc3c(C(=O)O)cnn23)c1` gave an IC50 of greater than 20000 nM (TLR8; reporter gene).
For `Cc1cc(Nc2cc(CN3CCOCC3)c3nc(C)c(Cc4ccc(Cl)cc4F)n3n2)n[nH]1`, the IC50 was 32 nM (FGFR2; enzyme activity, inhibitor, TR-FRET).
The IC50 of `CN(CCOc1ccc(CC2SC(=O)NC2=O)cc1)c1ccccn1` (stereo not shown) is reported as 1700 nM (Pantothenate kinase 3 (PANK3, Homo sapiens, UniProt Q9H999); enzyme activity, inhibitor, ATP luminescence).
`COc1ccc2c(c1)C(CC(=O)Nc1cccnc1)=C(C)/C2=C/c1cc(OC)c(OC)c(OC)c1` has an IC50 of 300 nM (cAMP and cAMP-inhibited cGMP 3',5'-cyclic phosphodiesterase 10A (PDE10A, Homo sapiens, UniProt Q9Y233); enzyme activity, inhibitor, FP).
`S=C(SSC(=S)N1CCOCC1)N1CCOCC1` gave an IC50 of 23000 nM (PTPN22; enzyme activity, inhibitor, fluorescence; pH 6.5).
The IC50 of `Clc1ccc(C(c2ccccc2)c2nnnn2CCCCN2CCN(CC=Cc3ccccc3)CC2)cc1` (stereo not shown) is reported as 412 nM (SLC6A3; transporter uptake, inhibitor).
The IC50 of `COc1cc(N2CCN(C)CC2)ccc1Nc1ncc2c(n1)N(C)c1ccccc1C(=O)N2CC(F)(F)F` is reported as 5000 nM (Activated CDC42 kinase 1 (TNK2, Homo sapiens, UniProt Q07912); cell-free assay, TR-FRET).
The IC50 of `CC(C)C1=CC[C@H]2C(=C1)CC[C@@H]1[C@]2(C)CCC[C@@]1(C)C(=O)O` is reported as greater than 20000 nM (ACLY; enzyme activity, inhibitor).
`COc1cc(-c2ccc3c(c2)Nc2ccc(CC(=O)N4CCCC(O)C4)cc2NC3=O)ccc1Cl` (stereo not shown) gave an IC50 of 14.8 nM (CHEK1; enzyme activity, inhibitor).
For `Cc1ccc(NC(=O)c2ccc(C)c(C(F)(F)F)c2)cc1C#Cc1nn(C2CCC(O)CC2)c2ncnc(N)c12` (stereo not shown), the IC50 was 40 nM (FGFR2; enzyme activity, inhibitor, radiometric).
`CSc1ccc(/C=C2/C(C)=C(CC(=O)O)c3cc(F)ccc32)cc1` has an IC50 of greater than 100000 nM (Dual specificity calcium/calmodulin-dependent 3',5'-cyclic nucleotide phosphodiesterase 1C (PDE1C, Homo sapiens, UniProt Q14123); enzyme activity, inhibitor).
With `OC1CCC(NCc2ccc3c(c2)Cc2c-3n[nH]c2-c2ccc[nH]2)CC1` (stereo not shown) the IC50 was 1660 nM (CHEK1; enzyme activity, inhibitor).
For `Nc1ncnc2c1ncn2[C@@H]1O[C@H](CN(CC[C@H](N)C(=O)O)Cc2ccc3ccccc3c2)[C@@H](O)[C@H]1O`, the IC50 was greater than 50000 nM (PRMT1; enzyme activity, inhibitor).
For `Clc1ccc(C(c2ccccc2)c2nnnn2CCCCN2CCC(Cc3ccc(Cl)c(Cl)c3)CC2)cc1` (stereo not shown), the IC50 was 550 nM (SLC6A3; transporter uptake, inhibitor).
With `C/C(=N\O)c1ccc(-c2ccc(O)c(Cl)c2)c(Cl)c1O` the IC50 was 7000 nM (Solute carrier family 2, facilitated glucose transporter member 1 (SLC2A1, Homo sapiens, UniProt P11166); transporter uptake, inhibitor, radiometric).
For `Clc1ccc(C(c2ccccc2)c2nnnn2CCCCN2CCN(CCCc3ccccc3)CC2)cc1` (stereo not shown), the IC50 was 415 nM (SLC6A3; transporter uptake, inhibitor).
`COc1ccc(-c2nsc(NC(=O)[C@@H]3C[C@H]3C)c2C)cc1` has an IC50 of 118 nM (Metabotropic glutamate receptor 5 (GRM5, Homo sapiens, UniProt P41594); calcium signal, antagonist).
`COc1ccc(-c2ccccc2)cc1NS(=O)(=O)c1cc(Cl)cc(Cl)c1O` gave an IC50 of 460 nM (ACLY; enzyme activity, inhibitor).
`Fc1ccc(C(c2ccc(F)cc2)c2nnnn2CCCCN2CCC(Cc3ccc(Cl)c(Cl)c3)CC2)cc1` has an IC50 of 608 nM (SLC6A3; transporter uptake, inhibitor).
For `O=C(O)c1cnn2c(-c3cccc(C(F)(F)F)c3)ccnc12`, the IC50 was greater than 20000 nM (TLR8; reporter gene).
`COc1ccc(S(=O)(=O)ON=C2C=C(C)C(=O)C(C)=C2)cc1` gave an IC50 of 33900 nM (Histone acetyltransferase KAT2A (KAT2A, Homo sapiens, UniProt Q92830); enzyme activity, inhibitor, radiometric).
For `COc1ccc2c(Oc3ccc4c(C(=O)Nc5ccccc5N)cccc4c3)ccnc2c1`, the IC50 was greater than 500 nM (Ephrin type-B receptor 4 (EPHB4, Homo sapiens, UniProt P54760); enzyme activity, inhibitor).
`N=C(NCCCSC[C@H]1O[C@@H](n2cnc3c(NCCCc4ccccc4)ncnc32)[C@H](O)[C@@H]1O)Nc1ccccc1` has an IC50 of 355 nM (PRMT1; enzyme activity, inhibitor, fluorescence).
The IC50 of `COC(=O)Cc1ccc2c(c1)NC(=O)c1ccc(-c3cccc4ccccc34)cc1N2` is reported as greater than 10000 nM (CHEK1; enzyme activity, inhibitor).
`c1ccc(CCC2CCN(CCCn3nnnc3C(c3ccccc3)c3ccccc3)CC2)cc1` has an IC50 of 726 nM (SLC6A3; transporter uptake, inhibitor).
For `COC(=O)Cc1ccc2c(c1)NC(=O)c1cc(C)c(-c3cccc(NC(C)=O)c3)cc1N2`, the IC50 was greater than 10000 nM (CHEK1; enzyme activity, inhibitor).
The IC50 of `Fc1ccc(C(c2ccc(F)cc2)c2nnnn2CCCCN2CCC(Cc3ccccc3)CC2)cc1` is reported as 57.9 nM (SLC6A3; transporter uptake, inhibitor).
The IC50 of `COc1cc2c(cc1OCc1ccncc1)Nc1cc(-c3ccc([N+](=O)[O-])c(OC)c3)ccc1C(=O)N2` is reported as 5.17 nM (CHEK1; enzyme activity, inhibitor).
`CCn1ncc2c1-c1cnc(N)c(c1)O[C@H](C)c1cc(F)ccc1-c1nn(C)nc1C2` gave an IC50 of 5.8 nM (Leukocyte tyrosine kinase receptor (LTK, Homo sapiens, UniProt P29376); enzyme activity, inhibitor, radiometric).
`COc1cc(-c2ccc3c(c2)N(C)c2ccccc2NC3=O)ccc1[N+](=O)[O-]` has an IC50 of 1640 nM (CHEK1; enzyme activity, inhibitor).
`CCOc1ccc2c(-c3cc(C)nc(Nc4cc(OC)cc(C(F)(F)F)c4)n3)cnn2n1` has an IC50 of greater than 10000 nM (Dual specificity protein kinase CLK4 (CLK4, Homo sapiens, UniProt Q9HAZ1); enzyme activity, inhibitor).
The IC50 of `COc1cc(-c2ccc3c(c2)Nc2ccc(NC(=O)c4cc[nH]n4)cc2NC3=O)ccc1[N+](=O)[O-]` is reported as 9.06 nM (CHEK1; enzyme activity, inhibitor).
The IC50 of `N=C(NCCCSC[C@H]1O[C@@H](n2cnc3c(NCCCc4ccccc4)ncnc32)[C@H](O)[C@@H]1O)NC1CC1` is reported as 1180 nM (PRMT1; enzyme activity, inhibitor, fluorescence).
With `O=C(O)C(=O)CC(=O)c1cccc(N(Cc2ccccc2)Cc2ccccc2)c1` the IC50 was 73000 nM (PTPN22; enzyme activity, inhibitor, absorbance; pH 7).
